# High-throughput results deposited in PubChem BioAssay by Johns Hopkins Ion Channel Center.
# Rows were chosen to be rich in hits. Some 3.8% of all compounds tested hit in one or more screens of this group.
# KCNQ1 act – potentiators or activators of KCNQ1 channel, primary screen, cell-based, thallium flux, high-throughput; Potassium voltage-gated channel subfamily KQT member 1 (Homo sapiens), P51787; CHO-K1 KCNQ1, thallium flux FluxOR fluorescence; stronger effect = higher value; B-score at 10 µM; 0.35% of 310,000 active; AID 2648, 2010;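 active = fluorescence ratio B-score, a plate-corrected score, at least three library SD, with initial intensity B-score within 5 SD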
#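 assay system = CHO-K1 cells stably expressing KCNQ1 | medium = assay buffer, equal DMSO in all wells | timing = 37 °C overnight plating, 90-min dark dye load, 20-min compound pretreatment | measured by = kinetic FluxOR thallium fluorescence, 10-s 1-Hz baseline, 110-s post-stimulus read | measure = fluorescence change relative to baseline, converted to B score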
# hERG protect – hERG rescue from dofetilide block, primary screen, cell-based, CHO-hERG, FluxOR thallium flux, dofetilide IC70 | Voltage-gated inwardly rectifying potassium channel KCNH2 (Homo sapiens), Q12809 | dofetilide IC70 present | activation (rescue from dofetilide block), less the hit threshold, % at 10 µM | 0.51% of 310,000 active;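 active = activation above the mean of controls blocked by dofetilide plus 5 SD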;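 also: thallium influx through hERG after potassium depolarization seen as dye fluorescence rise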
# KCNQ1 inh – inhibitors of human KCNQ1 channel, primary screen, cell-based, thallium flux, high-throughput | AID 2642, 2010 | B-score at 10 µM | Potassium voltage-gated channel subfamily KQT member 1 (Homo sapiens), P51787 | CHO-K1 KCNQ1, FluxOR thallium flux fluorescence; stronger effect = higher value | 1.3% of 310,000 active;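 active = compounds whose thallium flux B-score, printed positive for inhibition, exceeds three library SD while starting fluorescence stays within three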;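 also: channel opened by potassium depolarization with thallium stimulus after 20 min compound exposure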
# KCNK9 inh – KCNK9 potassium channel inhibitors, primary screen, HEK293 cells, thallium flux. FluxOR thallium flux fluorescence; stronger effect = lower value. Potassium channel subfamily K member 9 (Homo sapiens), Q9NPC2. AID 488922, 2010. 1.2% of 310,000 active. B-score at 10 µM;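 active = ratio B-score over 3 SD below the library mean, with starting fluorescence within 5 SD of its mean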;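 also: negative B-score means less thallium flux so channel inhibition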
# Target sequence (Q9NPC2 whole entry, looked up): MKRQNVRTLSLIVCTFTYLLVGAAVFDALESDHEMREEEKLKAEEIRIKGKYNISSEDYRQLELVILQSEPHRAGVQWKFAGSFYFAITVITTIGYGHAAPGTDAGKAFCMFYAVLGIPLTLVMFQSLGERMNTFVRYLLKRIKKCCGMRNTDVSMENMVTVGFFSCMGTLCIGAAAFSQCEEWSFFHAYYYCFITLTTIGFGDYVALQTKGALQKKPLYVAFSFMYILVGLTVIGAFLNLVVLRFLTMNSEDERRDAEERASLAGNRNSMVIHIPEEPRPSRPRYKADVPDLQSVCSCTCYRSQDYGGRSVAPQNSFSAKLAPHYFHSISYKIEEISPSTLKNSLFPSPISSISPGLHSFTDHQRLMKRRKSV
# KCNK3 block – human KCNK3 channel inhibitors, primary screen, CHO cells, FluxOR thallium flux, B-score. 0.84% of 340,000 active. FluxOR fluorescence; stronger effect = lower value. B-score at 10 µM;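 active = B-score under library mean minus 4 SD, starting fluorescence ratio at most library mean plus 5 SD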;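 also: more negative B-score means stronger inhibition of thallium flux through KCNK3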
# Kir21 inh – inhibitors of mouse Kir2.1 inward-rectifier potassium channel. Inward rectifier potassium channel 2 (Mus musculus), P35561. HEK293-Kir2.1, FluxOR thallium flux fluorescence; stronger effect = lower value. B-score at 10 µM. 0.85% of 310,000 active;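 active = fluorescence ratio B-score at or below minus 3 SD of library scores, with starting-brightness B-score within 2 SD, cut at about -4.2 in these data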;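 also: channel flux triggered by added potassium and thallium sulfate stimulus; B-score of peak minus minimum fluorescence over baseline after thallium stimulus; more negative B-score means stronger Kir2.1 block with less thallium influx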
# Hits are given with their value; – = inactive; · = no result shown.
SMILES,KCNQ1 act,hERG protect,KCNQ1 inh,KCNK9 inh,KCNK3 block,Kir21 inh
CC(C)C[C@H](NC(=O)N1CCn2c1nc1ccccc12)C(=O)N[C@H](Cc1ccccc1)C(=O)O,–,–,–,–,–,–
CCN(CC)c1ccc(/C=c2\sc3nc4ccccc4n3c2=O)c(O)c1,–,–,9,–,–,–
Cn1c(CNC(=O)c2ccccc2F)nnc1SCC(=O)Nc1nncs1,–,–,–,–,–,–
CC(C)[C@H](NC(N)=O)C(=O)Nc1ccc(F)c(Cl)c1,–,–,–,–,–,–
CC(C)C(=O)NCCc1nc2ccccc2n1CCc1ccccc1,–,–,–,–,–,–
C=CCC[C@@H](Cc1ccc(F)cc1)C(=O)OC[C@@H](Cc1ccccc1)NC(=O)[C@@H](CC=C)CC(=O)N[C@@H](CO)Cc1ccccc1,·,·,·,·,–,·
c1ccc(Nc2c3c(nc4ccccc24)CCC3)cc1,–,–,–,–,–,-4.86
COC(=O)c1cc(-c2ccc(S(=O)(=O)N3CCCC(C)C3)cc2)c(C(F)(F)F)s1 (centres undefined),–,–,6,–,–,–
Cc1ccc(S(=O)(=O)N[C@H](C(=O)OCC(=O)NC(=O)C2CCCCC2)C(C)C)cc1,·,·,·,·,–,·
COc1ccccc1NC(=O)Cc1noc(CSc2cc(C)c3ccccc3n2)n1,–,–,–,–,-9,–
CN(C)C(CNC(=O)c1ccccc1OCc1ccc(Cl)cc1)c1ccco1 (centres undefined),–,–,–,–,–,–
Brc1ccc(-c2nn3c(-c4ccco4)nnc3s2)o1,–,–,–,–,–,–
CCc1nc(C)cn1S(=O)(=O)c1cc(Br)c(C)cc1OC,–,–,–,–,–,-12
COc1ccc(NC(=O)CN2C(=O)NC3(CCCc4ccccc43)C2=O)c(OC)c1 (centres undefined),·,·,·,·,–,·
O=C(c1cccs1)c1coc2ccc(O)c(CN3CCOCC3)c12,–,–,–,–,–,-4.2
CN(C)CC/C=C1\c2cc(F)ccc2CSc2ccccc21,–,–,–,–,–,–
C/C=C(/C)C(=O)O[C@@H]1c2c(ccc3ccc(=O)oc23)O[C@@H]1C(C)(C)OC(=O)/C(C)=C\C,–,–,–,-7.1,–,–
O=S(=O)(Nc1ncccn1)c1ccc(NC(=S)N2CCN(Cc3ccc(F)cc3Cl)CC2)cc1,–,–,–,–,–,–
CCCCOC(=O)Nc1cc(C)c(Cl)cc1OC,–,–,–,–,–,–
CCOC(=O)c1c(-n2c(C)cc(C=O)c2C)sc2c1CCCC2,–,–,–,–,–,-4.6
COc1ccccc1NC(=O)CSc1nc2ccccc2cc1Cc1ccccc1,–,–,–,-7.9,–,–
Cc1cccc(-c2n[nH]c(=S)n2/N=C/c2cccs2)c1,9,–,–,–,–,–
Cc1ccc(S(=O)(=O)N2CCSC2c2ccco2)cc1 (centres undefined),–,–,–,–,–,-4.3
CC1CCc2c(sc(NC(=O)c3ccccc3C(=O)O)c2C#N)C1 (centres undefined),–,–,–,–,–,–
Cc1cc(C)c(OCCNCc2ccccc2)c(C)c1,–,–,–,–,–,-5
SMILES,KCNQ1 act,hERG protect,KCNQ1 inh,KCNK9 inh,KCNK3 block,Kir21 inh
Cc1ncc(CO)c(/C=N/NC(=S)Nc2cccc(Cl)c2)c1O,–,–,6,–,–,–
COc1cc(CNCCc2ccccc2)cc(Cl)c1OCc1ccccc1,–,–,7,–,–,-13
CCN1C(=O)[C@H]2[C@H]3CN=C(SCc4ccc(C)cc4)N3[C@@](C)(C(=O)OC)[C@H]2C1=O,·,·,·,·,–,·
CCOc1cc(CNCCCN2CCOCC2)ccc1OCC(=O)NC(C)(C)C,9,–,–,–,–,–
O=c1c2ccccc2nc(-c2cccc(Cl)c2)n1O,13,22.8,–,–,–,–
O=S(=O)(NCC(c1cccs1)N1CCc2ccccc2C1)c1ccccc1 (centres undefined),–,–,–,–,–,–
Cc1ccsc1/C=N/NC(=O)C(N)=O,–,4.7,–,–,–,–
CCOc1ccccc1NC(=O)c1ccc(NC(=O)c2ccco2)cc1,–,–,–,-6.6,–,–
Cc1csc(=O)n1CC(=O)Nc1ccc(Cl)cc1F,·,·,·,·,–,·
CCOc1ccc(C(=O)NCC(=O)OCc2nnc(-c3ccccc3)o2)cc1OCC,·,·,·,·,–,·
CCC1CCCCN1S(=O)(=O)c1ccc(NC(=O)c2snnc2C)cc1 (centres undefined),–,–,–,–,–,–
COc1ccccc1C1(CCNC(C)c2cccs2)CCOC(C(C)C)C1 (centres undefined),–,–,–,–,–,-8.9
NC(=NCCc1c[nH]c2ccccc12)NC(=O)c1ccc(F)cc1,–,–,–,–,–,-7.2
Cc1ccsc1C(=O)OCC(=O)N1CC(C)CC(C)C1 (centres undefined),·,·,·,·,–,·
c1ccc(-c2nc(N3CCNCC3)nc3ccccc23)cc1,–,–,–,–,–,-7.15
CCOC(=O)c1c(NC(=O)C(=O)N/N=C/c2ccc(OCC)cc2)sc2c1CCCCC2,–,–,–,–,–,–
COC(=O)c1sc(NC(=S)NC(=O)c2cccc(C)c2)nc1C,–,6.2,–,–,–,–
CC1CCCN(C(=O)c2ccc3c(c2)OCO3)C1 (centres undefined),–,–,–,–,–,–
COc1ccc(C[C@H]2CN3C(=NC[C@@H]3Cc3ccc(O)cc3)N2CCNC(=O)c2ccc(C)c(Br)c2)cc1,–,–,–,–,–,–
CC(=O)Nc1ccc(S(=O)(=O)NC(C)CCc2ccccc2)cc1 (centres undefined),–,–,–,–,–,–
Cc1ncc(CO)c(/C=N/NC(=S)Nc2ccc(Cl)c(Cl)c2)c1O,–,–,11,–,–,–
O=C(NCCCn1ccnc1)c1ccc(N2CCCCC2)c([N+](=O)[O-])c1,–,–,–,–,–,–
CCC(=O)N1c2ccccc2[C@@H](N(C(C)=O)c2ccccc2)C[C@H]1C,–,–,–,–,–,–
CCOC(=O)CN1C(=O)N[C@@H](c2cccs2)C(C(=O)OC)=C1C,–,–,–,–,–,–
CCc1ccc(O)c(CNCCNCc2cc(CC)ccc2O)c1,–,–,–,–,–,-10.9
O=C(COc1ccc2c(c1)OCO2)Nc1cccc(F)c1,–,–,–,–,–,–
CS(=O)(=O)c1ccc(C(=O)OCc2nnc(-c3ccc(Cl)cc3)o2)cc1[N+](=O)[O-],12,–,–,–,–,–
